# According to ChEMBL document CHEMBL4359872, “Identification of potent triazolylpyridine nicotinamide phosphoribosyltransferase (NAMPT) inhibitors bearing a 1,2,3-triazole tail group” (Eur J Med Chem, 2019):
# Calls of active or inactive are those of the source. The calls are words filed in the database; no cut-off is given here.
# Assays:
# [1] = Cytotoxicity against human SH-SY5Y cells assessed as cell viability at 1 uM measured after 48 hrs by MTT assay relative to control; assay type: cell-based; conditions: read-out: Activity
# [2] = tested on: SH-SY5Y; assay: Cytotoxicity against human SH-SY5Y cells measured after 48 hrs by MTT assay; assay type: cell-based
# [3] = biological target: Nicotinamide phosphoribosyltransferase (Mus musculus, UniProt Q99KQ4); assay: Inhibition of recombinant mouse wild-type NAMPT expressed in bacterial expression system using PRPP as substrate in presence of mouse NMNAT-3 measured for 1 hr by fluorescence assay
# Sequence of Nicotinamide phosphoribosyltransferase (Q99KQ4 whole entry): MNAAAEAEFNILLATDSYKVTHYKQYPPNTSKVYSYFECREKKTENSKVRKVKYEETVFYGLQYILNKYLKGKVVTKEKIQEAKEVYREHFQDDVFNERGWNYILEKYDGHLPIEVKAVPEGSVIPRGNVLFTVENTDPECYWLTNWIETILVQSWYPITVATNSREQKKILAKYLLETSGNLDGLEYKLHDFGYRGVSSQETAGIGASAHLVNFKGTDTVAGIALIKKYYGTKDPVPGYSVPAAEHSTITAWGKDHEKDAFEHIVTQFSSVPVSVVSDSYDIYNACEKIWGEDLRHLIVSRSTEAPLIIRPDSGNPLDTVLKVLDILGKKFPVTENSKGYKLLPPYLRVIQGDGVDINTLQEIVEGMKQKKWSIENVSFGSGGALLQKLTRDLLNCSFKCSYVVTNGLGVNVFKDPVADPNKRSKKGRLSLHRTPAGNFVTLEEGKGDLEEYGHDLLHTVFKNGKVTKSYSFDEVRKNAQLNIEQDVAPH
# Method in brief: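 In vitro NAMPT enzymatic assay run as concentration-response curves, with IC50 derived from the curves. Mean ± SD of three independent experiments (n = 6).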
# [4] = Kinetic aqueous solubility of the compound in 80:20 PBS/acetonitrile solution at 200 to 500 uM by HTS assay; assay type: physicochemical; conditions: read-out: Kinetic_solubility
# [5] = tested on: SH-SY5Y; assay: Cytotoxicity against human SH-SY5Y cells assessed as cell viability at 10 uM measured after 48 hrs by MTT assay relative to control; assay type: functional; conditions: read-out: Activity
# [6] = Permeability across apical side to basolateral side in human Caco2 cells at 30 uM after 4 hrs by HPLC analysis; assay type: ADME, cell-based; conditions: caco-2, 4 h
# Method in brief: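 Caco-2 monolayer used to measure apical-to-basal transfer, reported as % permeability and Papp. Terbutaline served as the positive control; n = 3.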
# [7] = biological target: Nicotinamide phosphoribosyltransferase (Homo sapiens) (UniProt P43490); assay: Inhibition of NAMPT in human SH-SY5Y cells assessed as reduction in NAD levels at 100 nM measured after 16 hrs by diaphorase and resazurin dye based fluorescence assay relative to control; assay type: cell-based
# Sequence of Nicotinamide phosphoribosyltransferase (Homo sapiens) (P43490 whole entry, looked up): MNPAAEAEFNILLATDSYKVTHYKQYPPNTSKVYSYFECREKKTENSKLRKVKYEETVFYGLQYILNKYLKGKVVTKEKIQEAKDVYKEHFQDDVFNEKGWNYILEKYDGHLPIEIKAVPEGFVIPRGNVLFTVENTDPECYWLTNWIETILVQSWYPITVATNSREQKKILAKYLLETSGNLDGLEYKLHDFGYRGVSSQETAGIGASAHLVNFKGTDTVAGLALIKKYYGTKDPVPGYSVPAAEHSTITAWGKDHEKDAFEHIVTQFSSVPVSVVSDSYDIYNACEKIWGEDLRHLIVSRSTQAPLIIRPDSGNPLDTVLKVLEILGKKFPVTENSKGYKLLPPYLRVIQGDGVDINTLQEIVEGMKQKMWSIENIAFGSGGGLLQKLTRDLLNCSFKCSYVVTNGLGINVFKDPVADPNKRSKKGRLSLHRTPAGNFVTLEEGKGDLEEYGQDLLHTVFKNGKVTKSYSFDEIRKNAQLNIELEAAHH
# Method in brief: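 SH-SY5Y cells treated at 100 nM for 16 h, then NAD level reduction measured as % of control. Mean ± SD of two independent experiments (n = 6).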
# [8] = Selectivity ratio of EC50 for cytotoxicity against human SH-SY5Y cells to IC50 for recombinant mouse wild-type NAMPT expressed in bacterial expression system; assay type: cell-based
# [9] = Thermodynamic solubility of compound in water after 24 hrs by LC-UV based shake flask method; assay type: physicochemical; conditions: buffer
# Method in brief: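 Thermodynamic water solubility measured by saturation shake flask, with the concentration of the saturated solution reported.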
# [10] = tested on: 4T1; assay: Antitumor activity against mouse 4T1 cells implanted in BALB/c mouse assessed as reduction in tumour volume at 10 mg/kg, ip bid for 12 days by vernier caliper method; assay type: functional, organism-based
# Method in brief: (§1)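 Tumour cells implanted in the mammary gland. Dosing began at day 14, once tumours were palpable, after randomization into vehicle and treated groups of 4 mice each. Compound given intraperitoneally at 10 mg/kg twice a day for 12 consecutive days. Data are means of two independent experiments.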
# [11] = Volume of distribution in BALB/c mouse at 10 mg/kg, iv administered as single dose measured after 24 hrs by LC-ESI/MS analysis; assay type: ADME, organism-based; conditions: in vivo
# Method in brief: (§2)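 Mice given a single 10 mg/kg i.v. injection; serial blood sampling, then half-life, clearance and volume of distribution derived.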
# [12] = Half-life in BALB/c mouse at 10 mg/kg, iv administered as single dose measured after 24 hrs by LC-ESI/MS analysis; assay type: ADME, organism-based; conditions: in vivo; method in brief: as §2
# [13] = tested on: TK6; assay: Genotoxicity in human TK6 up to 1 mM in presence of S9 fraction by GreenScreen assay; assay type: toxicity, cell-based
# [14] = tested on: Lymphocyte; assay: Genotoxicity in human primary lymphocytes assessed as induction of DNA damage up to 500 uM by GreenScreen assay; assay type: toxicity, cell-based
# [15] = tested on: TK6; assay: Genotoxicity in human TK6 cells assessed as induction of DNA damage up to 500 uM by GreenScreen assay; assay type: toxicity, cell-based
# [16] = Toxicity in Crl:CD Sprague-Dawley rat heart assessed as increase in cardiomyocytes cytoplasmic vacuolation at 100 mg/kg, ip administered once daily for 5 days by hematoxylin and eosin staining based microscopic analysis; assay type: organism-based; conditions: in vivo, 120 h
# [17] = Toxicity in Crl:CD Sprague-Dawley rat heart assessed as interstitial expansion at 100 mg/kg, ip administered once daily for 5 days by hematoxylin and eosin staining based microscopic analysis; assay type: organism-based; conditions: in vivo, 120 h
# [18] = tested on: Lymphocyte; assay: Genotoxicity in human primary lymphocytes up to 1 mM in presence of S9 fraction by GreenScreen assay; assay type: toxicity, cell-based
# [19] = tested on: 4T1; assay: Antitumor activity against mouse 4T1 cells implanted in Balb/c mouse mouse assessed as inhibition of tumor metastasis at 10 mg/kg, ip bid for 12 days measured post last dose by crystal violet staining based thioguanine clonogenic assay; assay type: functional, organism-based; method in brief: as §1
# [20] = Metabolic stability in Wistar Han rat liver microsomes assessed as parent compound remaining at 50 uM […] for 60 mins by LC-ESI/MS analysis; assay type: ADME, Microsome; conditions: read-out: Stability
# [21] = Toxicity in Crl:CD Sprague-Dawley rat retina at 100 mg/kg, ip administered once daily for 5 days by hematoxylin and eosin staining based microscopic analysis; assay type: organism-based; conditions: in vivo, 120 h
# [22] = Metabolic stability in human liver microsomes assessed as parent compound remaining at 50 uM […] for 60 mins by LC-ESI/MS analysis; assay type: ADME, Microsome; conditions: read-out: Stability
# [23] = tested on: 4T1; assay: Antitumor activity against mouse 4T1 cells implanted in BALB/c mouse assessed as reduction in tumor weight at 10 mg/kg, ip bid for 12 days; assay type: functional, organism-based; method in brief: as §1
# [24] = Clearance in BALB/c mouse at 10 mg/kg, iv administered as single dose measured after 24 hrs by LC-ESI/MS analysis; assay type: ADME, organism-based; conditions: in vivo; method in brief: as §2
# [25] = Toxicity in Crl:CD Sprague-Dawley rat heart assessed as hypereosinophilia at 100 mg/kg, ip administered once daily for 5 days by hematoxylin and eosin staining based microscopic analysis; assay type: organism-based; conditions: in vivo, 120 h
# [26] = AUC in BALB/c mouse at 10 mg/kg, iv administered as single dose measured after 24 hrs by LC-ESI/MS analysis; assay type: ADME, organism-based; parameters: time < 24 hr, dose 10 mg/kg, route intravenous; conditions: in vivo; method in brief: as §2
compound,measurement,setting,value
NC(=O)c1ccccc1-c1ccccc1C(=O)NCCCCCCCn1cc(-c2cccnc2)nn1,"viability at 48 h, 1 µM",[1],65.7%
same,EC50,[2],289 nM
same,IC50,[3],87.9 nM
O=C(O)c1ccc(-c2ccccc2C(=O)NCCCCCCCn2cc(-c3cccnc3)nn2)cc1,"viability at 48 h, 1 µM",[1],22.5%
same,EC50,[2],224 nM
same,IC50,[3],> 500 nM
CC(C)N1CCN(Cc2cn(-c3ccccc3C(=O)NCCCCCCCn3cc(-c4cccnc4)nn3)nn2)CC1,"viability at 48 h, 1 µM",[1],80.2%
same,solubility kinetic,[4],200 to 500 µM
same,EC50,[2],> 10000 nM
same,IC50,[3],24.7 nM
same,viability at 10 µM,[5],64.1%
CCOC(=O)C1CCN(Cc2cn(-c3ccccc3C(=O)NCCCCCCCn3cc(-c4cccnc4)nn3)nn2)CC1,"viability at 48 h, 1 µM",[1],14.1%
same,solubility kinetic,[4],200 to 500 µM
same,EC50,[2],61.5 nM
same,IC50,[3],20.6 nM
O=C(NCCCCCCCn1cc(-c2cccnc2)nn1)c1ccccc1-n1cc(CN2CCOCC2)nn1,"viability at 48 h, 1 µM",[1],30%
same,solubility kinetic,[4],200 to 500 µM
same,EC50,[2],> 500 nM
same,IC50,[3],49.6 nM
O=C(NCCCCCCCn1cc(-c2cccnc2)nn1)c1ccccc1-n1cc(CN2CCCC2)nn1,"viability at 48 h, 1 µM",[1],88.9%
same,solubility kinetic,[4],200 to 500 µM
same,EC50,[2],> 10000 nM
same,IC50,[3],25.4 nM
same,viability at 10 µM,[5],61.9%
CC(C)(C)NCC(O)c1cc(O)cc(O)c1 (centres undefined) [TERBUTALINE],permeability,[6],52.7%
O=C(NCCCCCCCn1cc(-c2cccnc2)nn1)c1ccccc1-n1cc(CN(CCO)CCO)nn1,"viability at 48 h, 1 µM",[1],37.8%
same,solubility kinetic,[4],200 to 500 µM
same,EC50,[2],> 500 nM
same,IC50,[3],73.8 nM
O=C(NCCCCCCCn1cc(-c2cccnc2)nn1)c1ccccc1-n1cc(CN2CCC(O)CC2)nn1,permeability,[6],< 1%
same,inhibition,[7],30%
same,"viability at 48 h, 1 µM",[1],91.7%
same,solubility kinetic,[4],200 to 500 µM
same,EC50,[2],> 10000 nM
same,IC50,[3],41.8 nM
same,Selectivity ratio,[8],200
O=C(NCCCCCCCn1cc(-c2cccnc2)nn1)c1ccccc1-n1ccnn1,permeability,[6],10.6%
same,Therm_solubility,[9],Soluble
same,Activity,[10],Active
same,Vd,[11],31.3 L/kg
same,half-life,[12],3.51 h
same,Activity,[13],Non-Toxic
same,"viability at 48 h, 1 µM",[1],10.5%
same,Activity,[14],Non-Toxic
same,Activity,[15],Non-Toxic
same,Activity,[16],Non-Toxic
same,solubility kinetic,[4],200 to 500 µM
same,Activity,[17],Non-Toxic
same,Activity,[18],Non-Toxic
same,EC50,[2],35.4 nM
same,inhibition,[19],Active
same,IC50,[3],3.4 nM
same,"remaining at 1 h, 50 µM",[20],70%
same,Activity,[21],Non-Toxic
same,"remaining at 1 h, 50 µM",[22],94%
same,Activity,[23],Active
same,clearance,[24],103 mL/min/kg
same,Activity,[25],Non-Toxic
same,AUC at 24 h,[26],1620 ng·h/mL
